# pIC50, pKi: −log10 of the molar value.
# What was measured:
# ABCB1 = ABCB1 (Homo sapiens, UniProt P08183); test: Activation of ABCB1 in human Caco-2 cells assessed as ATPase activation at 100 uM after 2 hrs
# D(2) dopamine receptor [1] = biological target: T1, D(2) dopamine receptor (Homo sapiens, UniProt P14416); test: Displacement of [3H]spiroperidol from human cloned dopaminergic D2 receptor expressed in rat C6 cells; assay type: cell-based
# Caco-2 = test: Ratio of apparent permeability from basolateral to apical over apical to basolateral side of human Caco-2 cells after 120 mins by UV-visible spectroscopy; details: caco-2, 2 h
# [2] = biological target: T2, ATP-dependent translocase ABCB1 (Homo sapiens, UniProt P08183); test: Inhibition of ABCB1-mediated [3H]vinblastine transportation in human Caco-2 cells; assay type: cell-based
# T2 sequence (P08183 whole entry): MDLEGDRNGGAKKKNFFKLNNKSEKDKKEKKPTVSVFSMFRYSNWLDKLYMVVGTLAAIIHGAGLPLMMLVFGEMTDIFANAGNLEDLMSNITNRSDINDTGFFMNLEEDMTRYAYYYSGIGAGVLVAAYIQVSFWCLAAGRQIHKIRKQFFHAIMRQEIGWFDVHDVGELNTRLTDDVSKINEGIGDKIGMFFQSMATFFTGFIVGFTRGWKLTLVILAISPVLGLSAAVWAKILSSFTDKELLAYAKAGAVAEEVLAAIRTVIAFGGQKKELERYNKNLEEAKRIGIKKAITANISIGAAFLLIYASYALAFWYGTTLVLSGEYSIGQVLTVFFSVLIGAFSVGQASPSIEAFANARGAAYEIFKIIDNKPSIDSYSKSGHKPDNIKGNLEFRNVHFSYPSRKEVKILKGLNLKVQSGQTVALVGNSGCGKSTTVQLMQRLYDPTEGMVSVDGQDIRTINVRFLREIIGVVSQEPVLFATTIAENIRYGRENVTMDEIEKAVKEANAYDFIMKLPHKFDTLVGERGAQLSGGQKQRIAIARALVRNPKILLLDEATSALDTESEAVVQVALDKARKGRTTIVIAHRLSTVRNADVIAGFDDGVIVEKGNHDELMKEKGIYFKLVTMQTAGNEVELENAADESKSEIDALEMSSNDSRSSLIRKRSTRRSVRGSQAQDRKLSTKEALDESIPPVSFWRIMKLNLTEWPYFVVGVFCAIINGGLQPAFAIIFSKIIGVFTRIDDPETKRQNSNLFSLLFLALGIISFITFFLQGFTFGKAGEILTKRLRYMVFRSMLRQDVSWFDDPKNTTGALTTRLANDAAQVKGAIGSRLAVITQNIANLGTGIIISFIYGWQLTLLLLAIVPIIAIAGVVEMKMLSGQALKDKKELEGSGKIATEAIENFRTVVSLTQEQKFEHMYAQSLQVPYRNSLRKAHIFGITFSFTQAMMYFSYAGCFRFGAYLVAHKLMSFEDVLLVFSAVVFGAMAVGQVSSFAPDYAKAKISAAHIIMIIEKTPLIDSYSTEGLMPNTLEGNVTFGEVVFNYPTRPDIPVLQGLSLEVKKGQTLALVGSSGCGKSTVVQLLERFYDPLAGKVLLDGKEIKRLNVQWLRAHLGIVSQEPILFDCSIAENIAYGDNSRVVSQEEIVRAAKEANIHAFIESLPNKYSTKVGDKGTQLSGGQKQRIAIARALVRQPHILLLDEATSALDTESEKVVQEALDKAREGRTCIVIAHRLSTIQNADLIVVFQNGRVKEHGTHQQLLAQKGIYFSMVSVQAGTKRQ
# Summary of the method: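 Caco-2 monolayers grown 21 days (TEER >800 Ω × cm²). 20 nM [3H]vinblastine added to the basolateral side with or without compound (200 nM–400 µM) for 120 min at 37 °C. Appearance on the apical side measured by scintillation counting. IC50 from nonlinear fit. Mean of three experiments, triplicate samples.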
# [3] = biological target: T3, 5-hydroxytryptamine receptor 1A (Homo sapiens, UniProt P08908); test: Displacement of [3H]8-OH-DPAT from human cloned 5-HT1A receptor expressed in human HeLa cells; assay type: cell-based
# T3 sequence (P08908 whole entry): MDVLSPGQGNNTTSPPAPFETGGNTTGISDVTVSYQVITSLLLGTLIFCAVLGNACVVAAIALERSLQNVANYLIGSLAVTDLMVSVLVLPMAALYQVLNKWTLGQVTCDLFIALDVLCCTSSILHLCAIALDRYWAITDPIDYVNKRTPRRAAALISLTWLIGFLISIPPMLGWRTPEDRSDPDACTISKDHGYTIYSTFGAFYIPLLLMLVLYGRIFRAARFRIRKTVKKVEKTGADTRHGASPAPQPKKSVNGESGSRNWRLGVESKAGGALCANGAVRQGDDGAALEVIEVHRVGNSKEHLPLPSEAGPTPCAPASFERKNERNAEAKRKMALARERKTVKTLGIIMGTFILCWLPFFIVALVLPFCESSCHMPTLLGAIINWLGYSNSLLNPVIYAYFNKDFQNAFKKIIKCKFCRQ
# Summary of the method: (§1)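 Compounds at 0.1 nM–10 µM in 50 mM Tris-HCl pH 7.4, 5 mM MgSO4, 120 min at 37 °C. Filtered on PEI-soaked GF/C. Nonspecific binding with 10 µM 8-OH-DPAT. […] Mean of three experiments, triplicate samples.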
# [4] = biological target: T2, ATP-dependent translocase ABCB1; test: Inhibition of ABCB1
# [5] = biological target: T4, Broad substrate specificity ATP-binding cassette transporter ABCG2 (Homo sapiens, UniProt Q9UNQ0); test: Inhibition of ABCG2
# T4 sequence (Q9UNQ0 whole entry): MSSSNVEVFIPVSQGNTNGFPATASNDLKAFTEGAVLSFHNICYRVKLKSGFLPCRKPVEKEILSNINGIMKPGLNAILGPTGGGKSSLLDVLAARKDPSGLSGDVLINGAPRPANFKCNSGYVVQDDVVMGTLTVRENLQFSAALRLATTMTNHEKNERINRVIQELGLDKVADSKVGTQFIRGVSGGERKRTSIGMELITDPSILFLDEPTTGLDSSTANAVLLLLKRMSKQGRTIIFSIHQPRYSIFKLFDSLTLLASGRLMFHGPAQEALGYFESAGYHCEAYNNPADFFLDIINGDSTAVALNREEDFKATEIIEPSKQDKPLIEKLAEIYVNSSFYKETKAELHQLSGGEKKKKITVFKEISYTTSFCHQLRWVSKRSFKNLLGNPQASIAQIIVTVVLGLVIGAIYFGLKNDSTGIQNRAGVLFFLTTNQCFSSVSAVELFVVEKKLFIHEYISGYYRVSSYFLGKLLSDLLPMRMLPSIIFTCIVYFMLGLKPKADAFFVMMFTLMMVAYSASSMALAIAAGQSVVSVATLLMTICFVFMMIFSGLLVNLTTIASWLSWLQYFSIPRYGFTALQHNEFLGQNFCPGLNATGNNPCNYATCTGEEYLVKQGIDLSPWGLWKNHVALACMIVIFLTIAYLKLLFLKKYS
# [6] = biological target: T5, 5-hydroxytryptamine receptor 1A (Homo sapiens) (UniProt P08908); test: Displacement of [3H]8-OH-DPAT from human cloned 5-HT1A receptor expressed in human HeLa cells at 10 uM; assay type: cell-based
# T5 sequence (whole entry): T3 sequence (P08908 whole entry)
# Summary of the method: as §1
# [7] = biological target: T2, ATP-dependent translocase ABCB1; test: Inhibition of ABCB1 in human Caco-2 cells assessed as ATPase activation at 100 uM after 2 hrs; assay type: cell-based; details: caco-2, 2 h
# Summary of the method: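 Caco-2 cells seeded at 2 × 10⁴ cells/well and held overnight at 37 °C, 5% CO2. Exposed to compound in complete medium for 2 h at 37 °C. Cells then lysed and ATP read by luciferase luminescence after 10 min dark adaptation. Tested at 100 µM; a positive response is reported as a percentage.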
# [8] = biological target: T2, ATP-dependent translocase ABCB1; test: Inhibition of ABCB1 transfected in MDCK cells assessed as increase in calcein-AM accumulation; assay type: cell-based
# D(2) dopamine receptor [9] = biological target: T1, D(2) dopamine receptor; test: Displacement of [3H]spiroperidol from human cloned dopaminergic D2 receptor expressed in rat C6 cells at 10 uM; assay type: cell-based
# Summary of the method: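 Buffer was 50 mM Tris, 10 mM MgCl2, 1 mM EDTA, pH 7.4. Incubated 60 min at 27 °C, then filtered on PEI-soaked GF/C. Nonspecific binding with 10 µM haloperidol.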
# ABCG2 = biological target: T6, ABCG2 (Homo sapiens, UniProt Q9UNQ0); test: Inhibition of ABCG2 in human Caco-2 cells assessed as [3H]mithoxatrone accumulation at 100 uM; assay type: cell-based; details: probe [3H]mithoxatrone
# T6 sequence (Q9UNQ0 whole entry): T4 sequence (Q9UNQ0 whole entry)
# Summary of the method: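 Caco-2 monolayers grown 21 days (TEER >800 Ω × cm²). 20 nM [3H]mitoxantrone added basolaterally with or without compound at 100 µM, 120 min at 37 °C. Apical appearance measured by scintillation counting. Result is % inhibition from the radioactivity difference with and without compound.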
# T1 sequence (P14416 whole entry): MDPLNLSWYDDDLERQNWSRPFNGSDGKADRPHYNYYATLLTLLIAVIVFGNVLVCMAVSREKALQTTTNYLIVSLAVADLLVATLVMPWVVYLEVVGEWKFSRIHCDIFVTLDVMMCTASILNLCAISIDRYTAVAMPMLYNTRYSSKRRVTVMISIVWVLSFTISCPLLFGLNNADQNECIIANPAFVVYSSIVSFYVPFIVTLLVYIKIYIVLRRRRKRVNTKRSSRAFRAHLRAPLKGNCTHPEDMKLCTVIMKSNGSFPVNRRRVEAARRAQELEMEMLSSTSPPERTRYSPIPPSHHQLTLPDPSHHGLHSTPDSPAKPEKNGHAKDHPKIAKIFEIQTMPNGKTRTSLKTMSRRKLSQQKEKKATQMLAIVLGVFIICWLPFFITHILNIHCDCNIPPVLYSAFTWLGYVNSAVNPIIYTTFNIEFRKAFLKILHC
# Chain of ABCB1 (P08183 whole entry): as the sequence (P08183 whole entry) above
SMILES,pIC50 [4],pIC50 [5],"activation at 2 h, 100 µM (ABCB1) [%]",pKi (D(2) dopamine receptor [1]),Ratio (Caco-2),pIC50 [2],pKi [3],inhibition [6] [%],Activity [7],pIC50 [8],inhibition (D(2) dopamine receptor [9]) [%],inhibition at 100 µM (ABCG2) [%]
COc1cccc(CCc2ccccc2OCCCN2CCN(c3ccccc3OC)CC2)c1,–,–,20,8.20,8.1,4.85,6.12,–,–,–,–,–
COc1cccc(CCc2ccccc2OCCCN2CCN(c3ccc(F)cc3)CC2)c1,–,–,38,6.18,–,–,6.10,–,–,–,–,–
COc1cccc(CCc2ccccc2OCCCN2CCc3cc(OC)c(OC)cc3C2)c1,–,–,–,< 6.00,4.3,6.85,< 5.30,36,Not Active,7.05,35,–
COc1cccc(CCc2ccccc2OCCN2CCN(c3ccccc3OC)CC2)c1,–,–,10,6.37,6.8,4.60,5.91,–,–,–,–,–
COc1cccc(CCc2ccccc2OCCN2CCN(c3ccc(F)cc3)CC2)c1,–,–,10,< 6.00,2.2,5.00,6.11,–,–,–,38,–
COc1cccc(CCc2ccccc2OCCCCN2CCN(c3cccc(C(F)(F)F)c3)CC2)c1,–,–,–,< 6.00,4.4,6.12,< 5.30,36,Not Active,5.75,27,24
COc1cccc(CCc2ccccc2OCCCCN2CCN(c3ccccc3OC)CC2)c1,–,–,54,7.17,3.9,5.24,5.96,–,–,–,–,–
COc1cccc(CCc2ccccc2OCCN2CCN(C)CC2)c1,–,–,–,6.75,6.8,6.10,< 5.30,48,Not Active,5.11,–,–
COc1cccc(CCc2ccccc2OCCCCN2CCN(c3ncccn3)CC2)c1,–,–,–,6.07,8.2,6.70,6.25,–,Not Active,5.93,–,16
COc1cccc(CCc2ccccc2OCCCCN2CCc3cc(OC)c(OC)cc3C2)c1,–,–,–,< 6.00,5.8,6.72,< 5.30,18,Not Active,6.80,40,–
COc1cccc(CCc2ccccc2OCCCCCN2CCc3cc(OC)c(OC)cc3C2)c1,–,–,20,< 6.00,4.9,6.46,< 5.30,22,–,6.96,18,–
COc1cccc(CCc2ccccc2OCCCN2CCc3ccccc3C2)c1,–,–,–,6.94,6.3,6.30,5.95,–,Not Active,5.94,–,–
COc1cccc(CCc2ccccc2OCCCCCN2CCN(c3ccccc3OC)CC2)c1,–,–,15,< 6.00,5.2,5.90,< 5.30,14,–,–,35,–
COc1cccc(CCc2ccccc2OCCCCN2CCN(C)CC2)c1,–,–,–,< 6.00,6.3,6.82,< 5.30,38,Not Active,5.32,14,–
COc1cccc(CCc2ccccc2OCCCCCN2CCN(c3ncccn3)CC2)c1,–,–,–,< 6.00,7.1,5.76,< 5.30,38,Not Active,–,24,–
COc1cccc(CCc2ccccc2OCCN2CCc3cc(OC)c(OC)cc3C2)c1,–,–,55,< 6.00,6.4,6.12,< 5.30,26,–,6.11,12,–
COc1cccc(CCc2ccccc2OCCCCN2CCN(c3ccc(F)cc3)CC2)c1,–,–,25,5.88,–,–,< 5.30,47,–,–,–,–
COc1cccc(CCc2ccccc2OCCCCCN2CCN(c3ccc(F)cc3)CC2)c1,–,–,40,6.07,–,–,< 5.30,27,–,–,–,–

# More lines, main results first:
pIC50 [4],pIC50 [5],SMILES,"activation at 2 h, 100 µM (ABCB1) [%]",pKi (D(2) dopamine receptor [1]),Ratio (Caco-2),pIC50 [2],pKi [3],inhibition [6] [%],Activity [7],pIC50 [8],inhibition (D(2) dopamine receptor [9]) [%],inhibition at 100 µM (ABCG2) [%]
6.74,6.30,COc1cccc(CCc2ccccc2NCc2ccc(OC)c(OC)c2)c1,–,–,–,–,–,–,–,–,–,–
7.07,5.82,COc1cccc(CCc2ccccc2NCc2cccc(OC)c2OC)c1,–,–,–,–,–,–,–,–,–,–
–,3.92,COc1cccc(CCc2ccccc2OCc2cccc(OC)c2OC)c1,–,–,–,–,–,–,–,–,–,–
6.19,3.82,COc1cccc(CCc2ccccc2OCc2ccc(OC)c(OC)c2)c1,–,–,–,–,–,–,–,–,–,–
